# In the library only some 2.5% were active in any assay of this set; here they are far more common.
# SENP1 FRET inh – SENP1 (human) catalytic domain inhibition. recombinant SENP1 catalytic domain, CyPet-SUMO1-YPet FRET cleavage. inhibition, % at 10 µM. AID 624204. hit rate 0.21% among 360,000. Q9P0U3;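 active = inhibition at least 30% at 10 µM, raw YFP signal under a set limit, fluorescence ratio 0.5 to 1.5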;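 note: 0% = enzyme with DMSO and 100% = no enzyme wells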
#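 Material – human SENP1 catalytic domain · Input – SENP1 enzyme, 20 pM final · Compound dosing – single concentration of 10 µM compound, 0.5% DMSO final · Timing – enzyme reaction for 50 min at room temperature, dark · Measured by – FRET fluorescence in CFP and YFP emission channels · Control set – no-enzyme wells low, DMSO-plus-enzyme wells high control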
# SENP8 block-1 – blocks the human protease SENP8 | hit rate 1.2% among 330,000 | purified SENP8, Z-RLRGG-aminoluciferin cleavage, luminescence | Q96LD8 | inhibition, % at 10 µM; in the data active = inhibition above about 50%
# Target sequence (Q96LD8 whole entry, looked up): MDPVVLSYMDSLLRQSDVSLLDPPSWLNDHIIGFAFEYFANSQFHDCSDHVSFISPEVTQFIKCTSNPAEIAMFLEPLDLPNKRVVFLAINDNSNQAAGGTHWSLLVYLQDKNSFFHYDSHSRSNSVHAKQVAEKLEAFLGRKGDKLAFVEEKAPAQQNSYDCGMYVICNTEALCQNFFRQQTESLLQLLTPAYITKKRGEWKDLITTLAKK
# SENP6 block – SENP6 protease inhibition; Q9GZR1; Recombinant SENP6 catalytic domain, aminoluciferin luminescence; inhibition, % at 10 µM; hit rate 1.8% among 330,000;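 active = inhibition above about 50% at the single tested dose, limit read from the data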;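 note: plate controls were DMSO wells with enzyme for no effect and DMSO wells lacking enzyme for full effect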
# SENP8 block-2 – inhibitors of human SENP8 protease | recombinant SENP8, Nedd8 substrate fluorescence | inhibition, % at 20 µM | hit rate 0.64% among 360,000 | AID 602440; in the data active = inhibition mostly above about 40%, no sharp cut-off; inactive = mostly below about 27%
# SENP7 block – inhibitors of human SENP7 protease. AID 434973. inhibition, % at 5 µM. hit rate 1.5% among 330,000. recombinant SENP7, Z-RLRGG-aminoluciferin luminescence, 40 min;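 active = inhibition above about 50% at the single test dose, limit read from the data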;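 note: plate controls were DMSO with enzyme for no effect and no enzyme buffer wells for full effect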
# Target sequence (Q9BQF6 706-1050 limits assumed): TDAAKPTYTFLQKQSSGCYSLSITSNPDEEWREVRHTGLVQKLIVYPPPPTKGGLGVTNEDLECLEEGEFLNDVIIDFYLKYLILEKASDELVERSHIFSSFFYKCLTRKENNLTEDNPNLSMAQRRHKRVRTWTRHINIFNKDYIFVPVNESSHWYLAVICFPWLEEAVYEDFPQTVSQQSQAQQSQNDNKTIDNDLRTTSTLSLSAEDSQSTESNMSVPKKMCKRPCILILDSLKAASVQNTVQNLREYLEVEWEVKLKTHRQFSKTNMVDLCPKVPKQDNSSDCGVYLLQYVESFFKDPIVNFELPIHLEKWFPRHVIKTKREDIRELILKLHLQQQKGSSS
# SENP8 conf – confirmation of human SENP8 protease inhibitors. inhibition, % at 12.5 µM. shares compounds with SENP7 block. hit rate 40% among 6,200. Recombinant SENP8, Z-RLRGG-aminoluciferin luminescence, 60 min. AID 488912;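 active = mean inhibition across replicates above about 50%, limit read from the data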
# SENP6 conf – human SENP6 inhibition, confirmed; shares compounds with SENP7 block; recombinant SENP6, Z-RLRGG-aminoluciferin luminescence; inhibition, % at 12.5 µM; hit rate 58% among 6,200; AID 488915
# SENP7 confirm – confirmation of human SENP7 protease inhibitors | shares compounds with SENP7 block | recombinant SENP7, Z-RLRGG-aminoluciferin luminescence, 40 min | AID 488917 | hit rate 69% among 6,200 | inhibition, % at 12.5 µM
# Casp3 SENP sel – inhibits human caspase-3 in SENP selectivity test; shares compounds with SENP7 block; purified caspase-3, Z-DEVD-aminoluciferin luminescence, 60 min; inhibition, % at 12.5 µM; hit rate 60% among 6,200; AID 488918;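 active = mean inhibition above about 50%, limit read from the data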;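 note: plate controls were enzyme with DMSO for no effect and wells without caspase-3 for full effect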
# SENP luc ctr – luminescence interference (SENP counter-screen); shares compounds with SENP7 block; Pre-incubated SENP8/Z-RLRGG-aminoluciferin, luciferase luminescence interference; inhibition, % at 12.5 µM; hit rate 39% among 6,200; AID 488919;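 active = mean inhibition above about 50% when retested at one dose, limit read from the data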;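 note: plate controls were DMSO wells with completed reaction for no effect and substrate without enzyme for full effect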
# The depositor's hits bear a star; / = no result shown.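 Rule for the calls, unless noted: active = mean inhibition above about 50% in the one-dose retest (limit read from the data); inactive = the rest.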
SMILES,SENP1 FRET inh,SENP8 block-1,SENP6 block,SENP8 block-2,SENP7 block,SENP8 conf,SENP6 conf,SENP7 confirm,Casp3 SENP sel,SENP luc ctr
O=C(NCCc1ccc(F)cc1)c1cc(=O)c2ccccc2o1,-2,-3,8,14,-5,/,/,/,/,/
COc1cc(/C=C2\SC(=S)N(CCC(=O)Nc3ccc(O)cc3)C2=O)cc(OC)c1OC,14,9,-16,33,-1,/,/,/,/,/
Cc1nn(-c2ccccc2)c(C)c1/C=N/NC(=O)CSc1nnc(-c2ccccc2)n1-c1ccc(Cl)cc1,1,1,-15,8,4,/,/,/,/,/
Cc1cccc(NC(=S)NNc2cccc(Cl)c2)c1,1,-9,-21,-1,2,/,/,/,/,/
O=c1c2ccccc2sc2ccc(C#CC3(O)CCCCC3)cc12,-93,96*,98*,-260,97*,97*,99*,102*,97*,44
Clc1ccc(-n2nnc(-c3cccnc3)n2)cc1Cl,3,19,62*,17,51*,6,12,31,51*,8
CCC(C)CN1C(=O)CN(S(C)(=O)=O)CC1(C)C(=O)NCc1ccccc1 (stereo not given),-7,/,/,5,/,/,/,/,/,/
CNc1nc(-c2ccc(Cl)cc2)cs1,1,30,62*,10,20,54*,58*,82*,51*,26
NC(=O)c1ccccc1NC(=O)/C=C/c1c(Cl)cccc1Cl,1,-7,53*,3,45,-14,-8,86*,42,4
COc1cccc(C(=O)Nc2cc(Cl)c(O)c(Cl)c2)c1,2,55*,71*,8,59*,64*,64*,89*,85*,68*
CN1C(=O)S/C(=C/c2ccc(OCc3cccc(C(=O)O)c3)cc2)C1=O,-1,78*,92*,-30,57*,62*,67*,58*,16,35
O=[N+]([O-])c1ccc(/C=N/NC2=NS(=O)(=O)c3ccccc32)cc1,4,-7,-11,23,12,/,/,/,/,/
Oc1ccc(N=Nc2c(O)ccc3ccccc23)cc1,10,64*,69*,9,-5,67*,68*,72*,12,18
COC(=O)CCCC1=CC2=C(c3ccccc3)C(=O)C(C)(OC(=O)C3CCCC3)C(=O)C2=CN1Cc1ccco1 (stereo not given),-13,4,1,2,-8,/,/,/,/,/
CC1(C)C(=S)N(Cc2ccccc2)c2ccccc21,-2,-5,2,23,-5,/,/,/,/,/
CCOC(=O)c1ccc(N/C=C/C(=O)c2ccco2)cc1,-26,83*,85*,-275,-6,69*,71*,85*,88*,30
CCC(C)[C@H](NC(=O)NCc1ccc(S(N)(=O)=O)cc1)C(=O)O (stereo not given in full),3,0,8,21,4,/,/,/,/,/
COc1ccc([C@H]2C[C@H](O)[C@@H](n3cc(C4CC4)nn3)CN2C(=O)C2CCCCC2)cc1,-1,/,/,5,/,/,/,/,/,/
O=C1N=c2ccccc2=C1c1sc(NS(=O)(=O)Cc2ccccc2)nc1O,-6,40,88*,33,69*,78*,73*,92*,39,38
CC(C)(C)c1nn(-c2ccccc2)c2[nH]c(=O)c(C=O)cc12,-14,14,2,-111,-6,/,/,/,/,/
N#C/C(=N\Nc1cccc([N+](=O)[O-])c1)C(=O)c1ccc(Br)cc1,-1,60*,72*,7,0,0,66*,45,4,59*
CCOC(=O)c1c(NC(=O)c2ccco2)n(C2CCCCC2)c2nc3ccccc3nc12,-25,51*,73*,-262,43,5,32,17,0,-3
O=C(Nc1sc2c(c1C(=O)O)CCCC2)c1cccc(Cl)c1,3,91*,92*,-18,38,96*,96*,99*,87*,96*
Clc1ccc(-c2nnc(-c3ccccc3)o2)c(Cl)c1,1,90*,96*,-6,97*,85*,87*,95*,88*,47
N/C(Cc1cccc2ccccc12)=N\OC(=O)c1cccs1,-2,1,11,22,6,/,/,/,/,/
SMILES,SENP1 FRET inh,SENP8 block-1,SENP6 block,SENP8 block-2,SENP7 block,SENP8 conf,SENP6 conf,SENP7 confirm,Casp3 SENP sel,SENP luc ctr
COc1ccc(/C=C/C(=O)Nc2ccccc2C(=O)O)cc1,1,93*,95*,-4,96*,97*,97*,100*,96*,96*
CCOC(=O)C1CCN(Cc2ccc(OC)c(OCc3ccccc3)c2)CC1,0,-6,-26,31,-99,/,/,/,/,/
C=C(C)COc1ccc(C2NC(=O)c3ccccc3O2)cc1OCC (stereo not given),2,1,-1,-40,5,/,/,/,/,/
O=C(Nc1nc(-c2ccccc2)cs1)NC1CCCCC1,0,-3,7,4,3,/,/,/,/,/
C[C@H](CO)N1C[C@H](C)[C@H](CN(C)S(=O)(=O)c2cccc(F)c2)Oc2ncc(-c3cccc(C(=O)N(C)C)c3)cc2C1=O,0,/,/,8,/,/,/,/,/,/
CC(=O)NN1C(=O)/C(=C\c2ccccc2)SC1=S,4,-4,-6,28,6,/,/,/,/,/
COc1cccc(CC(=O)Nc2cc(S(=O)(=O)N3CCOCC3)ccc2OC)c1,-2,-3,0,12,0,/,/,/,/,/
CCOC(=O)C1=C(COC(=O)c2ncc(Cl)c(Cl)c2Cl)NC(=O)NC1C (stereo not given),2,-10,-22,4,5,/,/,/,/,/
CC1=C(C)[N+](=O)C2CCCCC2N1[O-] (stereo not given),2,5,-12,14,-2,/,/,/,/,/
C[C@H](CO)N1C[C@H](C)[C@@H](CN(C)S(=O)(=O)c2ccc3c(c2)OCCCO3)OCc2cn(nn2)CCCC1=O,0,/,/,16,/,/,/,/,/,/
Clc1cccc(Cl)c1/C=C/c1nc2ccccc2[nH]1,-4,89*,82*,-280,93*,94*,96*,101*,87*,76*
Cn1nnc(NC(=O)c2cccc(F)c2)n1,0,-3,51*,5,6,-3,-4,-3,9,8
NC(=O)c1csc(CCNC(=O)c2ccccc2)n1,-1,/,/,15,/,/,/,/,/,/
O=[N+]([O-])c1ccc(/C=N/Nc2ncccc2[N+](=O)[O-])s1,9,27,41,33,91*,23,22,19,35,6
COc1ccc(COc2ccc3c(C)cc(=O)oc3c2)cc1,2,50*,70*,-160,40,6,56*,45,49,38
CC(c1ccccc1)N1C(=O)c2ccc(C(=O)Nc3ccccc3C(=O)O)cc2C1=O (stereo not given),-2,68*,70*,6,21,76*,71*,85*,41,77*

# Screening results: PubChem BioAssay, Sanford-Burnham Center for Chemical Genomics
